Experimental data collected from several papers.
Lines come from different studies, so protocols differ.
Target: Ephrin type-A receptor 2 (EPHA2, Homo sapiens, UniProt P29317)

SMILES | test | conditions | remaining binding [%]
CCC(=N\O)/C(C)=C/c1ccc(F)cc1 | cell-free assay, competition with immobilised ligand | 1 µM | 84
COc1cnc(Nc2cccc(S(N)(=O)=O)c2)nc1N1CCN(c2ccccc2)CC1 | binding, competition with immobilised ligand | 1 µM | 100
CN(C)c1ncc(F)c(-c2cnn3ncccc23)n1 | binding | 1 µM | 80
O=C(NCCCN1CCOCC1)c1ccc(Nc2ncc(Cl)c(-c3ccc(Cl)s3)n2)cc1 | binding, competition with immobilised ligand | 1 µM | 100
C[C@H](c1ccnc(Nc2nc3ccc(-c4cc(N(C)C)ncn4)cc3[nH]2)c1)N1CCN(C(=O)CC(F)(F)F)CC1 | cell-free assay, competition with immobilised ligand | 0.1 µM | 100
N#Cc1ccccc1CSc1nnc2c(n1)[nH]c1ccccc12 | binding, competition with immobilised ligand | 10 µM | 87
O=C(NCc1ncc(C(F)(F)F)cc1Cl)c1ccc2c(c1)C1(CCS(=O)(=O)CC1)[C@@H](C1CC1)N2S(=O)(=O)c1ccc(F)cc1 | cell-free assay, competition with immobilised ligand | 1 µM | 84
CC1CCCN1c1nccc(-c2cnn3ncccc23)n1 (stereo not shown) | binding | 1 µM | 99
NS(=O)(=O)c1cc(NC(=O)Cc2ccccc2)ccc1Oc1cccc(Cl)c1 | cell-free assay, competition with immobilised ligand | 1 µM | 91
COc1ncc2cc3ccccc3nc2c1C#N | cell-free assay, competition with immobilised ligand | 5 µM | 96
c1cnn2ncc(-c3ccnc(N4CCC45COC5)n3)c2c1 | binding | 1 µM | 94
O=C(NCCCN1CCOCC1)c1ccc(Nc2nccc(-c3cc4ccccc4s3)n2)cc1 | binding, competition with immobilised ligand | 1 µM | 72
Nc1cnc(N2CCc3cc(S(=O)(=O)Nc4c(F)cc(Cl)cc4F)cc(N4CCCC4=O)c32)nc1 | cell-free assay, competition with immobilised ligand | 1 µM | 100
CN(c1nccc(-c2cnn3ncccc23)n1)C1CC1 | binding | 1 µM | 99
COc1cnc(Nc2cccc(S(N)(=O)=O)c2)nc1N1CCN(c2ccccc2)C(=O)C1 | binding, competition with immobilised ligand | 1 µM | 99
C[C@@H]1CCN(c2nccc(-c3cnn4ncccc34)n2)C1 | binding | 1 µM | 93
Nc1ncc2c(n1)-c1c([nH]c3ccc(C#CC4CC4)cc13)CCCC2 | binding, competition with immobilised ligand | 1 µM | 100
O=C(NCC1CCOCC1)c1n[nH]cc1NC(=O)c1c(F)cccc1F | binding, competition with immobilised ligand | 1 µM | 100
CO[C@@H](C)c1c(Nc2ccc([C@H](N(C)C(=O)C3CCS(=O)(=O)CC3)C(F)(F)F)cc2)cnc2cc(Cl)nn12 | cell-free assay, competition with immobilised ligand | 1 µM | 100
C[C@@H]1CN(c2ccc3ncc(-c4ccc5[nH]nc(C6CC6)c5c4)n3n2)C[C@H](C)O1 | binding, competition with immobilised ligand | 0.5 µM | 100
CN(C)C(=O)Cn1cc(-c2nc([C@@](C)(c3ccc(-c4cnc(N)nc4)cc3)C3CC3)no2)cn1 | cell-free assay, competition with immobilised ligand | 1 µM | 100
COc1ccnn2ncc(-c3ccnc(N(C)C)n3)c12 | binding | 1 µM | 100
FC(F)(F)Oc1cccc(-c2cnc3ccc(-c4ccncc4)nn23)c1 | cell-free assay, competition with immobilised ligand | 5 µM | 80
N[C@@H]1CCN(c2nccc(-c3cnn4ncccc34)n2)C1 | binding | 1 µM | 100
O=C(c1ccc(Nc2ncc(Cl)c(-c3ccc(Cl)s3)n2)cc1)N1CCC(N2CCCC2)CC1 | binding, competition with immobilised ligand | 1 µM | 100
